The values below come from ChEMBL document CHEMBL4020714, “Design, synthesis, and evaluation of curcumin derivatives as Nrf2 activators and cytoprotectors against oxidative death” (Eur J Med Chem, 2017).

Common to all, as to assay type: cell-based
Experiment [1] deals with T1, Nuclear factor erythroid 2-related factor 2 (Homo sapiens) (UniProt Q16236).
T1 sequence (whole entry): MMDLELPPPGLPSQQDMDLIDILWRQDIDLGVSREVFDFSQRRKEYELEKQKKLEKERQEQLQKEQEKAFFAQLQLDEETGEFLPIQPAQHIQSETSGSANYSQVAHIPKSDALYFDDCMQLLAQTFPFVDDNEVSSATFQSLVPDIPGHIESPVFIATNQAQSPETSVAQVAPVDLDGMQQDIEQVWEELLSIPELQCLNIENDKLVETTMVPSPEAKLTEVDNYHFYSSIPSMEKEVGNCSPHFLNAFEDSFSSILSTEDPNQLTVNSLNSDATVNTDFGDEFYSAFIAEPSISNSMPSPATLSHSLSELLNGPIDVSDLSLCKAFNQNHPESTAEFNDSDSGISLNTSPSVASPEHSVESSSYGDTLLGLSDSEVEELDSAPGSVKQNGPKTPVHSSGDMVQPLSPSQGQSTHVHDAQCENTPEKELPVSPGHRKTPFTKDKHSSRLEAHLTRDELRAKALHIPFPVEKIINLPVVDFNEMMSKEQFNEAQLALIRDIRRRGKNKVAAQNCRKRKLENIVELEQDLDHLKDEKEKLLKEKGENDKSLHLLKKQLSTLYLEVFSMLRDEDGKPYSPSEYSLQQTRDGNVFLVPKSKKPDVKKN
As to the kind of experiment: Activation of Nrf2 in human HepG2 cells assessed as increase in GCLM expression level after 3 hrs by Western blot analysis. In outline:
(§1)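 HepG2 cells (2×10^6/well) treated at the indicated concentrations and times. Whole-cell lysates, or nuclear and cytoplasmic fractions, are prepared and quantified by BCA. Samples are run at 40 μg/lane on 12% SDS-PAGE, transferred to nitrocellulose, probed with specific antibodies and HRP secondary (1/5000), and detected by ECL. Where used, LY294002 (15 μM), SP600125 (25 μM) or DTT (400 μM) is added 1 h before compound.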

The target of experiment [2] is T1, Nuclear factor erythroid 2-related factor 2 (Homo sapiens). Nature of the experiment: Activation of Nrf2 in human HepG2 cells assessed as cytoprotection against t-BHP-induced oxidative cell death at 5 uM incubated for 24 hrs followed by compound removal with subsequent incubation with 900 uM of t-BHP for 6 hrs in presence of 3 uM HO-1 inhibitor ZnPP for 1 hr prior to compound treatment by MTT assay. In outline: (§2)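 HepG2 cells (5×10^3/well) seeded and grown 24 h in 1640 medium with 10% FBS at 37 °C and 5% CO2. Compound is added for 24 h, then removed, and cells are challenged with 900 μM t-BHP for 6 h at 37 °C. MTT (0.5 mg/mL) is added for 4 h, formazan dissolved in DMSO, and absorbance read at 570 nm. Where used, inhibitors are added 1 h before compound. Mean ± SD of three independent experiments.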

Experiment [3] shares this target. Nature of the experiment: Activation of Nrf2 in human HepG2 cells assessed as cytoprotection against t-BHP-induced oxidative cell death at 5 uM incubated for 24 hrs followed by compound removal with subsequent incubation with 900 uM of t-BHP for 6 hrs in presence of 400 uM metal ion chelator EDTA for 1 hr prior to compound treatment by MTT assay.
Experiment [4] shares this target. As to the kind of experiment: Activation of Nrf2 in human HepG2 cells assessed as increase in cytosolic Nrf2 expression level at 5 uM after 1 to 6 hrs by Western blot analysis. The gist of the method: as §1
Experiment [5] shares this target. As to the kind of experiment: Activation of Nrf2 in human HepG2 cells assessed as increase in GCLM expression level after 24 hrs by Western blot analysis. The gist of the method:
as §1

Experiment [6] shares this target. Nature of the experiment: Activation of Nrf2 in human HepG2 cells assessed as increase in nuclear Nrf2 expression level at 5 uM after 1 to 6 hrs by Western blot analysis. In outline:
as §1

Experiment [7] shares this target. As to the kind of experiment: Activation of Nrf2 in human HepG2 cells assessed as increase in HO-1 expression level at 5 uM in presence of 15 uM PI3K/Akt inhibitor LY294002 for 1 hr prior to compound treatment by Western blot analysis. The gist of the method: as §1
Experiment [8] shares this target. As to the kind of experiment: Activation of Nrf2 in human HepG2 cells assessed as cytoprotection against t-BHP-induced oxidative cell death at 5 uM incubated for 24 hrs followed by compound removal with subsequent incubation with 900 uM of t-BHP for 6 hrs in presence of 400 uM DTT for 1 hr prior to compound treatment by MTT assay. The gist of the method:
as §2

Experiment [9] has the same target. As to the kind of experiment: Activation of Nrf2 in human HepG2 cells assessed as increase in GCLC expression level at 5 uM in presence of 15 uM PI3K/Akt inhibitor LY294002 for 1 hr prior to compound treatment by Western blot analysis. The gist of the method:
as §1

Experiment [10] shares this target. Nature of the experiment: Activation of Nrf2 in human HepG2 cells assessed as increase in GCLC expression level after 24 hrs by Western blot analysis. The gist of the method:
as §1

Experiment [11] concerns the target Kelch-like ECH-associated protein 1 (Homo sapiens) (UniProt Q14145). As to the kind of experiment: Induction of keap1-dependent Nrf2 stabilization in human HepG2 cells assessed as upregulation of total Nrf2 level at 5 uM pretreated for 3 hrs followed by coincubation with 5 ug/ml cycloheximide for 24 hrs by Western blot analysis. In outline: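 HepG2 cells pretreated with or without 5 μM compound for 3 h, then given 5 μg/mL cycloheximide for the indicated periods (up to 24 h). Total lysates are immunoblotted for Nrf2. Half-life is obtained by fitting a single-phase decay model.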

For experiment [12], the target named is T1, Nuclear factor erythroid 2-related factor 2 (Homo sapiens). Nature of the experiment: Activation of Nrf2 in human HepG2 cells assessed as increase in HO-1 expression level at 5 uM by Western blot analysis. The conditions noted are these: TDE = time-dependent effect. In outline:
as §1

The target is the same in experiment [13]. As to the kind of experiment: Activation of Nrf2 in human HepG2 cells assessed as increase in HO-1 expression level after 3 hrs by Western blot analysis. The gist of the method: as §1
For experiment [14] the target is unchanged. Nature of the experiment: Activation of Nrf2 in human HepG2 cells assessed as increase in nuclear Nrf2 expression level at 5 uM after 12 hrs by Western blot analysis. In outline: as §1
Experiment [15] shares this target. As to the kind of experiment: Activation of Nrf2 in human HepG2 cells assessed as increase in HO-1 expression level after 24 hrs by Western blot analysis. In outline: as §1
Experiment [16] shares this target. As to the kind of experiment: Activation of Nrf2 in human HepG2 cells assessed as increase in nuclear Nrf2 expression level after 3 hrs by Western blot analysis. The gist of the method:
as §1

Experiment [17] has the same target. Nature of the experiment: Activation of Nrf2 in human HepG2 cells assessed as increase in GCLC expression level at 5 uM in presence of 25 uM JNK inhibitor SP600125 for 1 hr prior to compound treatment by Western blot analysis. In outline:
as §1

Experiment [18] has the same target. Nature of the experiment: Activation of Nrf2 in human HepG2 cells assessed as cytoprotection against t-BHP-induced oxidative cell death at 5 uM incubated for 24 hrs followed by compound removal with subsequent incubation with 900 uM of t-BHP for 6 hrs by MTT assay. In outline:
as §2

The target of experiment [19] is RAC-alpha serine/threonine-protein kinase (Homo sapiens) (UniProt P31749). Nature of the experiment: Induction of Akt phosphorylation in human HepG2 cells at 5 uM by Western blot analysis. Conditions: TDE = time-dependent effect. The gist of the method:
as §1

The target of experiment [20] is T1, Nuclear factor erythroid 2-related factor 2 (Homo sapiens). Nature of the experiment: Activation of Nrf2 in human HepG2 cells assessed as increase in HO-1 expression level at 5 uM in presence of 25 uM JNK inhibitor SP600125 for 1 hr prior to compound treatment by Western blot analysis. In outline: as §1

The structures appear in SMILES notation. Calls of active or inactive are those of the source. The rule behind the calls is not given here.

RAC-alpha serine/threonine-protein kinase (Homo sapiens), sequence (P31749 whole entry): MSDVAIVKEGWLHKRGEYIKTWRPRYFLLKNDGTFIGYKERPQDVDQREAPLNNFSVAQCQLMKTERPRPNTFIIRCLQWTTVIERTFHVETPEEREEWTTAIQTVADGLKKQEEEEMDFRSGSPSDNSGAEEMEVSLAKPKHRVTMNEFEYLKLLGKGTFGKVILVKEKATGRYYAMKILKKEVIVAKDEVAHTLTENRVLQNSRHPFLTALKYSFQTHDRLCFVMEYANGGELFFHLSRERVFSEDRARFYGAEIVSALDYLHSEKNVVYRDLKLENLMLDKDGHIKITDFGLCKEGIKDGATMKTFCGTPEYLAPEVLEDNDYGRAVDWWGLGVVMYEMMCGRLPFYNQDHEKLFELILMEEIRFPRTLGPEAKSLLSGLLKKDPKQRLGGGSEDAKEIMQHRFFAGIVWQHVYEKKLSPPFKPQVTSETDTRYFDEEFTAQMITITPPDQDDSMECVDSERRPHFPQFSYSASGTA
Kelch-like ECH-associated protein 1 (Homo sapiens), sequence (Q14145 whole entry): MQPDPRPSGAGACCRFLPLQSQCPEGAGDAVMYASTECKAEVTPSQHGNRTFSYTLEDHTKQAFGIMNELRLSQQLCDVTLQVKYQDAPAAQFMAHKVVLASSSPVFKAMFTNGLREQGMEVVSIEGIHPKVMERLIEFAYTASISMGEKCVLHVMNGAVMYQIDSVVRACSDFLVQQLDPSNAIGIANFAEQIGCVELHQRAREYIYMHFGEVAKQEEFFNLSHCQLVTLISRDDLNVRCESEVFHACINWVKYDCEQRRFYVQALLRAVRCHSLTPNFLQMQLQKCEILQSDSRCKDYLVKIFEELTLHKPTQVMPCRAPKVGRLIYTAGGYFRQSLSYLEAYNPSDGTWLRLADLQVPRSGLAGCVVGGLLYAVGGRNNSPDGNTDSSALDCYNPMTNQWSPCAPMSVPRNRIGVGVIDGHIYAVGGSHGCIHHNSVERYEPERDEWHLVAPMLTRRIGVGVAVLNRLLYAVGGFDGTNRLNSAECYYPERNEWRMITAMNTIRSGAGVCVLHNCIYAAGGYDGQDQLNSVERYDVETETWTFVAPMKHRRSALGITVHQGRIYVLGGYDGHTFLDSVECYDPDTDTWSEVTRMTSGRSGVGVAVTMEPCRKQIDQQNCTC

With `CC(C)(C(=O)/C=C/c1ccc(O)c(O)c1)C(=O)/C=C/c1ccc(O)c(O)c1`, the result in experiment [1], in [4], in experiment [6], in experiment [11], in experiment [13] and in experiment [18] was Active. In addition, the outcome in [2], in experiment [3], in [7], in experiment [8], in experiment [9] and in experiment [14] was inactive. Also, the outcome in experiment [17] and in [20] was inactive. Also, the Activity entry in [5] was “Dose-dependent effect”; in experiment [10], “Dose-dependent effect”; in [12], “Tde”; in experiment [15], “Dose-dependent effect”; in experiment [16] it was “Dose-dependent effect”; in experiment [19] it was “Tde”.
